PvdQ acylase: P. aeruginosa PvdQ acylase inhibition; purified PvdQ acylase, fluorescence plate reader; inhibition, % at 10 µM; 0.063% of 340,000 active; AID 488965; in the data active means inhibition above about 30%, passing the limit was not always enough; inconclusive means no clear call, values can overlap the other calls
SR-BI HDL uptake: blocks mouse SR-BI lipid uptake from DiI-HDL; Q61009; ldlA[mSR-BI] CHO cells, DiI-HDL uptake fluorescence, 3 h; inhibition, % at 12.5 µM; 0.96% of 320,000 active;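 active means mean replicate inhibition of at least 70% and a set share of replicates each scoring 70 or more; inconclusive means meets just one of the two criteria; inactive means fails both criteria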
dFosB activator: mouse delta FosB homodimer activation; P13346; AID 493131; 0.99% of 340,000 active; purified delta FosB, TAMRA-CDK5 oligo fluorescence polarization; percent of positive-control signal above neutral wells; activation, % at 25 µM;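 active means mean activation above about 17%, with every replicate also reaching it, limit read from the data, passing the limit was not always enough; inconclusive means only one of the two conditions met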
Target sequence (P13346 whole entry, looked up): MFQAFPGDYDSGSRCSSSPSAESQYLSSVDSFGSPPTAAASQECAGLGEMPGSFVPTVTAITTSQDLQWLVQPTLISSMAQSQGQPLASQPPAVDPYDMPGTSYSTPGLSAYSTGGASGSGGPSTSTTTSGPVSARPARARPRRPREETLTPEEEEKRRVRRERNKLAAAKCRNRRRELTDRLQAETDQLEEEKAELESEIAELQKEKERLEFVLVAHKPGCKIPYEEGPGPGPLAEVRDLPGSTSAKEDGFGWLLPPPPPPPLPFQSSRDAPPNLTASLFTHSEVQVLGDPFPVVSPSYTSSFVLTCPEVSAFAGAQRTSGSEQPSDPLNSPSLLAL
SR-BI uptake up: enhances SR-BI lipid uptake from DiI-HDL; CHO ldlA[mSR-BI] cells, DiI-HDL uptake fluorescence, 3 h; 100 = double the neutral-control signal; activation, % at 12.5 µM; 0.096% of 320,000 active; AID 504775;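 active means mean replicate activation of at least 60% and every replicate at or above 60%; inconclusive means mean or all-replicate condition met, but not both; inactive means mean below 60% and not all replicates reaching 60%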
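Material: SR-BI-overexpressing, LDLR-lacking CHO cells; schedule: compound exposure 3 h, 37 °C; reagent: DiI-labelled HDL at 10 µg/mL final; technique: bottom-read fluorescence, 550/595 nm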
XiGFP reactiv: X-chromosome reactivation activator. activation, % at 7.58 µM. XiGFP mouse fibroblasts, % GFP-positive cells imaging, 3 d; cells co-treated with 5-aza-dC sensitizer; scaled so ellipticine positive control = 100%. 0.055% of 360,000 active;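 active means mean normalized replicate activation at least 10% and every replicate at or above 10%; inconclusive means only one of the two criteria met; inactive means mean below 10% and not all replicates reach 10%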
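System: SV40-immortalized XiGFP fibroblast cells, line 68-5-11 / Incubation: 3-day compound exposure, then 15 min fixation at room temperature / Compound: single concentration per compound, delivered by pin transfer / Buffer or medium: DMEM plus 5-aza-dC sensitizer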
rRNA inh HTS: inhibits bacterial ribosomal RNA function over humanized ribosomes; E. coli WT GFP vs humanized-ribosome RFP mutants, fluorescence, 24 h; active compounds read low; DMSO median 0, no signal -100; GFP signal change (wild-type ribosome), % (concentration not given with the values); AID 720706; 1.6% of 350,000 active;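 active means significant combined selectivity score with lowered wild-type GFP, culture density cut under 30%, mutant RFP and density less affected; inactive means any of these conditions unmet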
Each line names hits and unclear results; the compound was inactive in the other large screens. Sampled rows, rich in hits. Any-hit rate of the full collection: about 2.6%.

Cc1c(NC(=O)c2ccc([N+](=O)[O-])o2)cccc1-c1nc2ncccc2o1	rRNA inh HTS -24
CCC(O)(CC)C(=O)N/N=C/c1cc(Br)cc(Br)c1O	rRNA inh HTS -21
COc1ccc(NC(=O)c2ccc3nc(-c4ccccc4)c(-c4ccccc4)nc3c2)c(OC)c1	SR-BI HDL uptake 75.7
C#CC(=O)N(c1cccc(OC)c1)C(C(=O)NC1CCCC1)c1cccs1 (configuration not stated)	none (no result: XiGFP reactiv)
CCc1nnc(NC(=O)Cn2c(=O)oc3ccccc32)s1	none (no result: XiGFP reactiv, rRNA inh HTS)
Cc1cccc(/C=C/C(=O)c2ccc(NC3=NCCCS3)cc2)c1	none
O=C(COC(=O)c1c2c(nc3ccccc13)/C(=C/c1cccc([N+](=O)[O-])c1)CCC2)NC1CCS(=O)(=O)C1 (configuration not stated)	none (no result: rRNA inh HTS)
Cc1c(O)ccc(/C(Cc2ccc3ccccc3n2)=N\N)c1O	rRNA inh HTS -25
CC(=O)c1ccc(NC(=O)CN2C(=O)/C(=C/C=C/c3ccccc3)SC2=S)cc1	SR-BI HDL uptake 72
Cc1ccc(Nc2nc(N)c3ccccc3n2)cc1Cl	dFosB activator 28
O=C(Nc1ccc2[nH]c(=O)[nH]c2c1)c1ccc(Cl)c(Cl)c1	none
CN(C)S(=O)(=O)c1cccc(C(=O)NCCNC(=O)c2cccc(S(=O)(=O)N(C)C)c2)c1	none
CNC(=S)N(CCc1c(C)[nH]c2ccc(OC)cc12)Cc1ccco1	rRNA inh HTS -23
CCC(C)Sc1ccc([C@H]2N[C@@](CC(C)C)(C(=O)OC)[C@H]3C(=O)N(C)C(=O)[C@@H]23)cc1 (some centres not stated)	SR-BI HDL uptake 78.5
Cc1ccc(S(=O)(=O)N2[C@@H](c3ccc(Br)cc3)C(C(=O)O)=CC[C@H]2c2ccc(C(C)C)cc2)cc1	rRNA inh HTS -23
Cc1c(Cl)sn(-c2ccc(Cl)cc2)c1=O	SR-BI HDL uptake 72
O=C(N/N=C/C=C/c1ccc2c(c1)OCO2)c1ccc([N+](=O)[O-])cc1	none (no result: XiGFP reactiv, rRNA inh HTS)
O=C1C2C(C(=O)N1CCc1ccccc1)C1C=CC2C12CC2 (configuration not stated)	none (no result: XiGFP reactiv)
CC1=CC(C)(C)N2C(=O)C3(NCCc4c3[nH]c3ccccc43)c3cc(C)cc1c32 (configuration not stated)	SR-BI HDL uptake 88
CCOc1ccc(Nc2ncnc3ccc([N+](=O)[O-])cc23)cc1	PvdQ acylase 86
Cc1ccc(/C=N/Nc2cc(C)nc(N3CCOCC3)n2)cc1	none
Cc1cc(C(=O)N2CCCC(C(=O)c3ccc(Cl)cc3C)C2)no1 (configuration not stated)	none
O=C(O)c1cccc(Nc2cc(Cl)c3nonc3c2[N+](=O)[O-])c1	none
Cc1ccc(S(=O)(=O)N2C(=O)C(c3ccccc3)SC2=Nc2ccccc2)cc1 (configuration not stated)	dFosB activator 43 (no result: XiGFP reactiv, rRNA inh HTS)
CCn1cc(CNC(=O)c2cc(-c3cc(OC)ccc3OC)nc3ccccc23)c(C)n1	SR-BI HDL uptake 78.3 (no result: rRNA inh HTS)
COc1cc(/C=C2\SC(=O)N(CC(=O)Nc3ccccc3F)C2=O)cc(Cl)c1O	none
CCOC(=O)N1CCC(N2C(=O)c3ccc(C(=O)Nc4ccc(F)cc4F)cc3C2=O)CC1	SR-BI HDL uptake 78
COc1ccc(CCC(=O)N2CCN(c3ccc(OC)cc3)CC2)cc1	none
CCC(C)(C)n1nnnc1C(c1cccnc1)N1CCC(Cc2ccccc2)CC1 (configuration not stated)	rRNA inh HTS -33
Cc1ccc(S(=O)(=O)N2C/C=C\CN(S(=O)(=O)c3ccccc3Br)CC2)cc1	none
COc1cccc(S(=O)(=O)N2CC3(CCN(C)CC3)c3c(n(C)c4cc(OC)ccc34)[C@@H]2CO)c1	none (no result: PvdQ acylase, SR-BI HDL uptake, dFosB activator, SR-BI uptake up)
O=C(O)c1cccc(S(=O)(=O)N2CCCC(c3nc4c(nnn4Cc4ccccc4Cl)c(=O)[nH]3)C2)c1 (configuration not stated)	none
COC(=O)[C@]1(CC(C)C)N[C@H](c2ccc(SC3CCCCC3)c(OC)c2)[C@@H]2C(=O)N(C)C(=O)[C@@H]21	SR-BI HDL uptake 74.7
Cc1cc(OCc2ccc(F)cc2)nc(-c2ccccc2O)n1	SR-BI HDL uptake 78 (no result: XiGFP reactiv, rRNA inh HTS)
CCC(C)Oc1cc(-c2ccnc(Nc3cccc(Cl)c3)n2)ccn1 (configuration not stated)	none
CC(NC(=O)CSc1nnc2n1CCCCC2)c1ccccc1Cl (configuration not stated)	none (no result: rRNA inh HTS)
COc1ccc2sc(-c3ccc(SC)cc3)c(C#CC(C)(C)O)c2c1	none
O=C(Nc1ccccc1O)c1ccc(C(=O)c2ccccc2)o1	none
N#Cc1cn(Cc2ccccc2)c2ccccc12	PvdQ acylase 35 (no result: XiGFP reactiv, rRNA inh HTS)
CCC(C)c1ccccc1NC(=O)c1cccnc1 (configuration not stated)	none (no result: XiGFP reactiv)
Oc1ccc(C[C@H]2CNC(=S)N2CC2CCCN2C[C@H](Cc2ccccc2)N2C[C@H](Cc3ccc(O)cc3)N(CC3CCCCCC3)C2=S)cc1 (some centres not stated)	dFosB activator inconclusive, SR-BI uptake up 86
N#CN(Cc1ccccc1)Cc1ccccc1	PvdQ acylase 92 (no result: SR-BI HDL uptake, SR-BI uptake up)
CO[C@H]1CN(C)C(=O)c2cc(NC(=O)NC3CCCCC3)ccc2OC[C@@H](C)NC[C@H]1C	none (no result: PvdQ acylase, SR-BI HDL uptake, dFosB activator, SR-BI uptake up)
C/C(=N\Nc1nc(C)cc(C)n1)c1ccc(N2CCOCC2)cc1	none
Cc1ccccc1NC(=O)c1ccc([N+](=O)[O-])o1	none (no result: rRNA inh HTS)
CN(Cc1nnc(SCC(=O)NCCc2ccccc2)n1C)S(=O)(=O)c1ccccc1	none (no result: XiGFP reactiv, rRNA inh HTS)
O=C(CNCc1ccc(Cl)cc1)Nc1ccc(C(=O)N2CCCCC2)cc1	SR-BI HDL uptake inconclusive
C=CCOC(=O)C1=C(C)NC(SCC)=C(C#N)C1c1ccc(Cl)cc1 (configuration not stated)	SR-BI HDL uptake 83 (no result: XiGFP reactiv, rRNA inh HTS)
COc1cc(/C=C(\C#N)C(=O)NC2CCCCC2C)ccc1OS(=O)(=O)c1ccc(C)cc1 (configuration not stated)	none (no result: rRNA inh HTS)
O=C(Nc1ccc(Cl)cc1)c1ccc2sc([C@@H]3O[C@H](CO)[C@H](O)[C@H](O)[C@H]3O)nc2c1	none (no result: PvdQ acylase, SR-BI HDL uptake, dFosB activator, SR-BI uptake up, rRNA inh HTS)
COCCNC(=S)N1CCN(c2nc3ccccc3s2)CC1	rRNA inh HTS -26
CC(=O)Nc1sc(C)c(C)c1C(=O)Nc1ccc(C)cc1	none (no result: XiGFP reactiv, rRNA inh HTS)
CC(=O)N1CCC(=NNc2nc3ccccc3[nH]2)CC1	rRNA inh HTS -18.1
O=C1CC(SCc2nc3ccccc3[nH]2)C(=O)N1c1cccc(Cl)c1 (configuration not stated)	none (no result: XiGFP reactiv)
COc1ccc(CNc2ncnc3c2[nH]c2ccccc23)cc1	rRNA inh HTS -55 (no result: PvdQ acylase, SR-BI HDL uptake, dFosB activator, SR-BI uptake up)
C[C@H]1CN([C@@H](C)CO)C(=O)CCCn2nncc2CO[C@@H]1CN(C)C(=O)Nc1ccccc1C(F)(F)F	none (no result: PvdQ acylase, SR-BI HDL uptake, dFosB activator, SR-BI uptake up)
COc1ccc(/C=C/C2=CC(C)(C)NC(=S)N2)cc1OC	SR-BI HDL uptake 83
O=C(O)c1ccc(-c2noc(-c3ccccc3Cl)n2)cc1	none
